Screening data (PubChem BioAssay)
Pf Dd2 growth = P. falciparum Dd2 growth inhibition; SYBR Green, 72 h; hits give low values; activity change, % at 10 µM; 2.3% of 94,000 active; AID 1159554; in the data active = activity change below about -80%
T cruzi growth-1 = T. cruzi proliferation inhibition | T. cruzi beta-gal in NIH3T3, GalScreen luminescence, 90 h | inhibition, % at 8.34 µM | 5.9% of 77,000 active | AID 624255;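 active = mean inhibition above about 93%, with at least 55% of replicates each passing it, limit read from the data, passing the limit was not always enough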
KDM4C inh = KDM4C (human) demethylase inhibition | GST-KDM4C 2-372, H3K9me3 peptide, LANCE TR-FRET | inhibition, % at 12.5 µM | 0.15% of 96,000 active | AID 720574;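 active = mean replicate inhibition above about 25%, with at least 55% of replicates also reaching it, limit read from the data, passing the limit was not always enough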
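Test system: N-terminal GST-fused human GASC-1 (KDM4C) fragment, residues 2-372; quantity: GASC-1 enzyme at 10 nM final in reaction; dosing: single dose; schedule: 30 min demethylation and 1 h detection at room temperature; signal: LANCE TR-FRET, excitation 340 nm, emissions 618 and 671 nm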
IDH1 mut inh = blocks human IDH1 R132H reductase activity; inhibition, % at 10 µM; diaphorase/resazurin fluorescence, 60 min; 0.18% of 70,000 active; AID 624101; in the data active = inhibition above about 34%
Target sequence (O75874 whole entry R132H): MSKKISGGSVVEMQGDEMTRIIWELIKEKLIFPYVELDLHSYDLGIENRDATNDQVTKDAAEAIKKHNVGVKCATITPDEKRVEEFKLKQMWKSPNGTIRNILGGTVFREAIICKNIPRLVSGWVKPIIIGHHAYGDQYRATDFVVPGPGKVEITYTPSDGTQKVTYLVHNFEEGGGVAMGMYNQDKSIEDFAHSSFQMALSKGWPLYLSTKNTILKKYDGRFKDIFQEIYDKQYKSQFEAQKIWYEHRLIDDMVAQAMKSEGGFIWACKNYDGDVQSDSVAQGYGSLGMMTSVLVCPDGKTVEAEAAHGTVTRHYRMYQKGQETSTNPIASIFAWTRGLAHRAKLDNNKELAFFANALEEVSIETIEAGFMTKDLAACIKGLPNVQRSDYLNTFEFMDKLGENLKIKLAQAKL
T cruzi growth-2 = Trypanosoma cruzi proliferation inhibition | T. cruzi beta-gal in NIH3T3, GalScreen luminescence, 90 h | inhibition, % at 8.35 µM | 72% of 5,600 active | AID 651739 | shares compounds with T cruzi growth-1;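 active = mean replicate inhibition above about 95% and at least 55% of replicates individually reaching it, limit read from the data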
T cruzi growth-3 = blocks T. cruzi growth in NIH3T3 host cells. T. cruzi beta-gal in NIH3T3, GalScreen luminescence, 90 h. 21% of 5,600 active. shares compounds with T cruzi growth-1. AID 651740. inhibition, % at 2.09 µM;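 active = mean inhibition above about 95%, with at least 55% of replicates also reaching it, limit read from the data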
3T3 cytotox = cytotoxicity in mouse NIH/3T3 fibroblasts; shares compounds with T cruzi growth-1; 14% of 5,600 active; NIH/3T3 viability, CellTiter-Glo ATP luminescence, 90 h; cytotoxicity (signal decrease), % at 8.35 µM;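 active = mean signal decrease across replicates above about 35% based on untreated-well scatter, with enough replicates individually passing, limit read from the data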
NIH3T3 tox 2 = cytotoxicity in mouse NIH/3T3 fibroblasts. shares compounds with T cruzi growth-1. NIH/3T3 viability, CellTiter-Glo ATP luminescence, 90 h. inhibition, % at 24.9 µM. 56% of 5,600 active. AID 651744;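 active = mean loss of cell viability signal at or above a set limit, and enough replicates individually reaching it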
Numbers stand for hits; . = inactive; ? = inconclusive; / = no result shown. Hits are enriched below; roughly 5.9% of the tested compounds scored in any of these assays.

SMILES	Pf Dd2 growth	T cruzi growth-1	KDM4C inh	IDH1 mut inh	T cruzi growth-2	T cruzi growth-3	3T3 cytotox	NIH3T3 tox 2
COc1cccc(NC(=O)N2[C@H](CO)[C@@H](c3ccccc3)[C@H]2CNCC(C)C)c1	.	.	.	/	/	/	/	/
Cc1sc(NC(=O)COc2ccccc2)c(C(N)=O)c1-c1ccccc1	/	/	/	.	/	/	/	/
O=C(CSc1nc2c(c(C(F)(F)F)n1)CCc1ccccc1-2)Nc1c(F)cc(F)cc1Br	/	/	/	.	/	/	/	/
FC(F)(F)Oc1ccc(Nc2n[nH]c(=S)s2)cc1	/	/	/	.	/	/	/	/
Cc1ccsc1/C=N/NC(=O)c1cccc(C(=O)NO)c1	/	/	/	.	/	/	/	/
CCCN(C)C[C@H]1OCCCC[C@H](C)Oc2ccc(NC(=O)Nc3ccc(C(F)(F)F)cc3)cc2C(=O)N([C@@H](C)CO)C[C@H]1C	.	.	.	.	/	/	/	/
CCOC(=O)c1ccccc1NC(=O)COc1ccccc1C	/	/	/	.	/	/	/	/
C[C@@H]1CN([C@H](C)CO)C(=O)c2cccc(NC(=O)Nc3ccc(C(F)(F)F)cc3)c2O[C@@H]1CN(C)Cc1ccc(-c2ccccc2)cc1	.	?	.	.	110	.	.	103
CC(C)C#Cc1ccc2c(c1)O[C@H](CN(C)CC1CC1)[C@H](C)CN([C@@H](C)CO)S2(=O)=O	.	.	.	.	/	/	/	/
O=C(CCS(=O)(=O)c1nc(-c2ccccc2)cc(C(F)(F)F)n1)Nc1ccc(Cl)cc1Cl	/	/	/	.	/	/	/	/
O=C(C[C@H]1CC[C@@H]2[C@H](COC[C@H](O)CN2C(=O)Nc2ccc(Cl)c(Cl)c2)O1)NCc1ccc(Cl)cc1	.	111	.	/	108	.	?	89
C[C@@H]1CN([C@H](C)CO)S(=O)(=O)c2ccc(C3=CCCC3)cc2O[C@H]1CN(C)CC1CCCC1	.	105	.	.	.	.	59	105
C[C@H](CO)N1C[C@H](C)[C@@H](CN(C)Cc2ccc(Oc3ccccc3)cc2)Oc2ccc(NC(=O)Nc3cccc4ccccc34)cc2C1=O	.	117	.	/	99	.	?	.
O=C(C[C@H]1C=C[C@H](NS(=O)(=O)c2ccc(F)cc2)[C@H](CO)O1)N1CCC(Cc2ccccc2)CC1	.	?	.	.	106.9	.	.	.
OC[C@@H]1[C@H](c2ccc(C#Cc3ccccc3F)cc2)[C@H]2CN(CC3CCOCC3)CCCCN12	.	105.6	.	/	101.1	109.6	39.7	103.7
COc1ccc(N2C(=O)N(c3ccc(F)cc3)C(=O)C2CC(=O)Nc2ccc(F)cc2)cc1 (stereo unspecified)	/	/	/	.	/	/	/	/
C[C@@H]1CN([C@H](C)CO)S(=O)(=O)c2ccc(/C=C/c3ccccc3)cc2O[C@H]1CN(C)Cc1cncnc1	.	106.7	.	.	98.4	.	58.7	64.6
O=C(C[C@H]1CC[C@@H]2[C@H](COC[C@H](O)CN2CCC(F)(F)F)O1)N1CCC(Cc2ccccc2)CC1	.	.	.	/	/	/	/	/
C[C@@H]1CN([C@@H](C)CO)C(=O)c2cc(NC(=O)Nc3ccc4c(c3)OCO4)ccc2O[C@@H]1CN(C)Cc1ccncc1	.	.	.	.	/	/	/	/
C[C@@H]1CN([C@@H](C)CO)C(=O)Cc2cc(NC(=O)CCCCCC(=O)Nc3ccccc3N)ccc2O[C@@H]1CN(C)S(=O)(=O)c1ccc(Cl)cc1	.	.	.	.	/	/	/	/
Cc1ccc(S(=O)(=O)N(C)CC(=O)Nc2cccc(C#N)c2)cc1	/	/	/	.	/	/	/	/
Cc1cc(OCC(=O)Nc2cc(-c3nc4ccccc4o3)ccc2C)ccc1Cl	/	/	/	.	/	/	/	/
CN1c2ccc(-c3ccc(C#N)cc3)cc2[C@@H]2[C@@H](CCN2C(=O)CC2CC2)[C@H]1CO	.	104	.	/	106	.	.	41
COc1ccc(S(=O)(=O)N2C[C@@H](O)COC[C@H]3O[C@H](CC(=O)N[C@@H]4CCN(Cc5ccccc5)C4)CC[C@@H]32)cc1	/	.	.	/	/	/	/	/
C[C@@H]1CN([C@H](C)CO)S(=O)(=O)c2ccc(-c3cccc(C#N)c3)cc2O[C@@H]1CN(C)C(=O)c1ccc(F)cc1	.	101.1	.	.	101.6	.	?	88.3
